The values below come from the RNAGym collection of RNA variant scans (doi:10.1126/science.aae0568).

First the molecules themselves.
B1: tRNA (parent)
chain: GUUCCGUUGGCGUAAUGGUAACGCGUCUCCCUCCUAAGGAGAAGACUGCGGGUUCGAGUCCCGUACGGAACG

Fewer inactive variants are shown than the library holds. Bounds are passed on as bounds.

This series covers variants of B1. Kind of series: yeast fitness relative to wild type (ratio to wild type); higher = fitter; tRNA-Arg(CCU), competitive growth, 37 C, YPD. Summed up: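 Genotype frequency changes were the basis for Darwinian fitness relative to wild type. The frequencies came from 100-nucleotide paired-end sequencing of gene amplicons from the start population and each end population of pooled yeast strains with tRNA-Arg(CCU) gene variants at the native locus. Competition ran in YPD at 37°C for 24 hours in six replicates, genotypes needed ≥ 100 starting reads, and estimates < 0.5 were set to 0.5.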
Regarding GUUCCGUUGGCGUAAUGGUAACGCGUCUCCCUCCUCGGGAGAAGACUGAGGGUUCGAGUCCCGUACGGAACG, the yeast fitness turned out to be 0.541.
For the variant GUUCCGUUGGCGUAAUGGUAAGGAGUCUCCCUCCUAAAGAGAAGACUGCGGGUUCGAGUCCCGUACGGAACG, the yeast fitness was found to be 0.544.
The figure for GUUCCGUUGGCGUAAUCGUAACGCGUCUCCCUCCCAAGGAGAAGACUGCGGGUUCGAGUUCCGUACGGAACG is at most 0.5.
The figure for GUCCCGUUGGCGUUAUGGUAACGCGUCUCCCUCCUAAGGGGAAGACUGCGGGUUCGAGUCGCGUACGGAACG is 0.567; for GUUCGGUUGGCGUAAUGGUAACGCAUCUCCCUCCUAAGGAGAAGACUGCGGGUUCAAGUCCCGUACGGAACG it is 0.803; for GUUCCGUUAGCGUAAUGGUAGCGCGUCUCCCUCCUAAGGAGAAGACUGCGGGUUCGAGUCCCGUACGGAACG it is 1.05.
The figure for GUGCUGUUGGCGUAAUGGUAACGCGUCUCCCUCCUAAGGAGAAGACUGCGGGUUCGAGUCCCGUACGGAACG is 0.724; for GUUCCGUUGGCGUAGUGGUAACGCGUCUCCCUCCUGGGGAGAAGACUGCGGGUUCGAGUCCCGUACGGAACG it is 0.624; for GUUCCGAUGACGUAAUGGUAACGCGUCUCCCUCCUAAGGAGAAGACUGCGGGUUCGAGUUCCGUACGGAACG it is 0.607.
Consider GUUCCGUUGGCGUAUUGGAGACGCGUCUCCCUCCUAAGGUGAUGACUGCGGGUUCGAGUGCUGUGCGGAACG, for which the yeast fitness was at most 0.5.
The figure for GUUCCGUUGGCGUAAUGGUAACGCGUCUGCCUCCUAAGGAGAAGACUGCGGGUUGGAGUCCCGUACGGAGCG is at most 0.5; for GUUCCGUUGGCGUAAUGGUUACGCGUCUCCCUCCUAAGAAGAAGCCUGCGGGUUCGCGUCCCGUACGCAACG it is at most 0.5.
Regarding GUUCCGUUGGCGUAAUGGUAACGCGUCUCCCUCCUAAGGAGAAGACUGCGGGUUCGUGUCCCGUGCGGAACG, the yeast fitness is 0.753.
Regarding GUUCCGUUGGCGUAAUGGUAACGCGUCUCCGUCCUAAGGAGAAGUCAGCGGGUUCGAGUCCCGUACAGAACG, the yeast fitness is at most 0.5.
For GUUCGGUUGGCGUAAUGGUAACGCGUCUCCCUACUAAGGAGAAGACUGCGGGUUCGAGUCCCGUUCGGAACG, the yeast fitness is at most 0.5.
The figure for GUUCCGUUCCCGUAAUGGUAACGCGUCUCCCUCCUUAGGAGAAGACUGCGGGUUCGAGUCCCGUACGGAACG is at most 0.5; for GUUCCGUUGGCGUAAUGGUAAUGUGUUUCCUUCCUAAGGAGAAGACUGCGGGUUCGAGUCCUGUACGGAACG it is at most 0.5; for GUUCCGUUGGCGUAAUAGUGACGCGUCUUCCUUCUAAGGAGAAGACUGCGGGUUCGAGUGCCGUACGGAACG it is at most 0.5.
Turning to GUUCCGUUGGCGUAUUGGUAACGCGUCUCCCUCCUAAGCAGAAGACCGCGGGUUCGAGUCCCGUACGGAACG, the yeast fitness was at most 0.5.
The figure for GUUCCGUUGGCGUAAUGGUAACCCGUCUCCCUCCUAAGGAGCCGACUGCGGGUUCGAGUCCCGUACGGAACG is 0.575; for GUUCCGUCGGCGUAAUGGUAACGCGUCUGUCUCCUAAGGAGAAGAUUACGGGUUCGAGUCCCGUACGGAACG it is at most 0.5; for GUUCCGUUGGCGUGAUGGUAACGCGUCUUCCUCCUAAGAAGAAGACUGUGGGUUCCAGUCCCGUACGGAACG it is at most 0.5.
The figure for GUUCCGUUGGCGUAACGGUAACGCGUCUCCCUCCUAAGGAGAAGACUGCGGAUUCAAGUCCCGUACGGAACG is 0.69; for GUUCCGUAGGCGUAAUGGUAACGCGUCUCCCUCCUAAGGAGAAGACUGCGGGUAUGAGUCCCGUACGAUACG it is 0.507.
As for GUUACGUUGGCGUAAUGGUAACACGUCACCCUCCUAAGGAGAAGACUGCGGGUUCGAGUCCCGUACGGAACG, the yeast fitness was at most 0.5.
Under GUUCCGUUGGCGUAAUGGUAGCGCGUCUCCCUCCUAAGGAGAAGCCUGCGGGUUCGAGCCCCGUACGGGACG stands 0.539; under GUUCCGUUGGCGAAAUGGUAACGCGUCUGGCUCCUAAGGAGAAGACUGAGGGUUCCAGUCUCGUACGGAACG, 0.635; under GUUCCAUUGGCGUAAUGGUAACGGGUCUCCCUCCAAAGGAGAAGAUUGCGCGUUUGAGUCCCGUCCGGAACG, at most 0.5.
The figure for GUUCCGUUGGCGUAAUGGUAACGCGUCUCCCGACUAAGGAGAAGACAGCGGGUUCGAGUCCCGUACGGAACG is at most 0.5; for GUUCCGUUGGCGUAAUGGUAACGCGUCUCGCUCCUAAGGAGCAGACUGCGGGUUCGAGAUCCGUACGGAACG it is 0.507.
Under GUUCCGUUGGCGUUAUGGUAACGCGUCUCCCUCCUAAGGAGAAGACUGCGGGUUCGAGUCCGGUACGGAACG stands 0.692; under GUUCCGUUGGCGUAAUGGUAACGCGUUUCCCCCCUAAGGAGAAGACUGCGGGUUAGAGUCCCGUACGGAACG, at most 0.5.
GUUCCGUUGGCGUAAUGGUAACGCGUCUCCCUCCUAAGGAGAAGACUGCGGGUUCGCGUUCCGUACGGCACG: the yeast fitness was at most 0.5.
The figure for GUUCCGUUGGCGUAACGGUAACGCGUCUCCCUCCUAAGGAGAAGACUGCGGGUUCGACUCCCGUACGGAACG is 1.06.
The figure for GUUCCGUUGGCGUAAUGGUAACACGUCUCCCUCCUAAGGAGAAGACUGCGGGUACGAGUCCCGUACAGAACG is at most 0.5; for GUUCCGUUGGCGUCAUGGUAACGCGUCUCCCUCCUAAGGAGAAGACUGCGGGUUCGAGUCCCGUACGGAGCG it is 0.749; for GUUCCGUUGGCGUUAUGGAAACGCGUCUCCCUCCUCAGGAGAAGACUGCGGGUUCGAGUCCCGUACGGAACG it is at most 0.5.
The figure for GUUCCGUUGGCGUAAUGGUAACGCGUCUCCCGCCUAAAGAGAAGACUGCGGGUUCGAGUCGCGUACGGAGCG is at most 0.5.
